Hits are enriched below; roughly 1.9% of the tested compounds scored in any of these assays.
Rad51 HR inh: blocks human Rad51 in homologous recombination; AID 1385; Q06609; inhibition, % at 10 µM; actives 0.085% (n = 200,000); hRad51 DNA strand exchange, fluorescence dequenching;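 active = inhibition above 40% at the single screening dose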
Target sequence (Q06609 whole entry, looked up): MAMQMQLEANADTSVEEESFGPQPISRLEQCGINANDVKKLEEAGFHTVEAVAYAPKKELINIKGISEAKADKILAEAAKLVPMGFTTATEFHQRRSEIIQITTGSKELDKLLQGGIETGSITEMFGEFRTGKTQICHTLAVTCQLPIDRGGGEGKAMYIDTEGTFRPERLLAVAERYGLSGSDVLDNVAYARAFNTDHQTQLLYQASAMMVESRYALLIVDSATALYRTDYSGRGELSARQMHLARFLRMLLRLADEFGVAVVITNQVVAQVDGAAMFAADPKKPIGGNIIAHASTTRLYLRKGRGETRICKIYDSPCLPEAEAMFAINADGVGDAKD
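Test system: preformed human Rad51 ssDNA filaments; also added: Donor/quencher-labelled 47-bp dsDNA substrate; doses: 10 µM final, single point; times: 37 °C 15-min filament assembly, 30-min compound preincubation, 15-min exchange; detection: FRET fluorescence dequenching, excitation 485 nm, emission 520 nm; read-out basis: Fluorescence-based percent inhibition, control- and blank-normalised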
TAG inh: reduces triacylglycerol accumulation in H9c2 cells. Nile Red lipid (TAG) fluorescence; cells loaded with 200 µM oleic acid. inhibition, % at 12.5 µM. actives 0.66% (n = 230,000). AID 651582;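 active = pattern-corrected inhibition of lipid staining of at least 50% with the nuclear-stain viability signal not falling by more than 50%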
Hsp70 activator: switches on Hsp70 transcription. HeLa Hsp70 promoter luciferase reporter, luminescence; scaled: vehicle 0, proteasome-inhibitor control 100%. activation, % at 10 µM. actives 0.04% (n = 200,000);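 active = activation above the mean across all tested compounds plus 3 SD, cutoff set per campaign, cut at about 5.5% in these data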
FXN GAA850 act: activators of GAA850 frataxin (FXN) promoter. HEK293 lucGAA850 FXN promoter luciferase reporter, 24 h; percent of 10 µM SAHA response. actives 0.56% (n = 360,000). activation, % at 6 µM;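 active = activation above the average of all compounds screened plus 3 SD, cutoff fixed separately per campaign, cut at about 7.5% in these data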
ABHD5 PLIN5 PPI: inhibitors of human ABHD5-perilipin-5 interaction | Split G. princeps luciferase complementation, luminescence, 4 h | inhibition, % at 4 µM | actives 0.78% (n = 360,000);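 active = inhibition above the mean inhibition across every tested compound plus 3 SD, cut at about 22% in these data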
HIF activator: HIF pathway transcriptional activation; U2OS HRE-luciferase reporter, luminescence; normalized: DMSO 0%, desferrioxamine 100%; activation, % at 7.5 µM (by protocol); actives 0.32% (n = 300,000);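 active = mean activation of at least 10% of the iron chelator positive control signal, with at least half of replicates also reaching 10%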
GAA30 FXN cntr: GAA30 FXN promoter activation counter-screen. activation, % at 6 µM. HEK293 lucGAA30 FXN promoter luciferase, 24 h; DMSO = 0%, 5 µM ipriflavone = 100%. shares compounds with FXN GAA850 act. AID 588350. actives 66% (n = 1,900);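 active = mean activation above the mean of solvent-only control wells plus 3 SD, cut at about 22% in these data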;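 note: counterscreen of GAA850 promoter hits where activity marks nonselective or luminescence artifacts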
GAA850 confirm: confirmation of GAA850 frataxin (FXN) promoter activators; AID 588351; actives 86% (n = 1,900); activation, % at 6 µM; HEK293 lucGAA850 FXN promoter luciferase reporter, 24 h; 100% = activation by SAHA; shares compounds with FXN GAA850 act;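 active = mean activation above a set limit taken from the primary screen, cut at about 8% in these data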
A number is an active result; - = inactive; . = no result shown.

SMILES	Rad51 HR inh	TAG inh	Hsp70 activator	FXN GAA850 act	ABHD5 PLIN5 PPI	HIF activator	GAA30 FXN cntr	GAA850 confirm
Cc1cccc[n+]1CC(=O)/C=C1\N(C)c2ccccc2C1(C)C	-	.	-	-	-	-	.	.
CN(C)c1ccc(/C=C/c2nnnn2-c2ccccc2)cc1	.	.	-	8.3	-	-	125	38
CC/C(=C(\c1ccc(O)cc1)c1ccc(OCCN(C)C)cc1)c1ccccc1	-	-	-	-	-	-	.	.
CCOc1ccc(-c2nc(CCl)cs2)cc1	-	-	-	7.6	-	-	114	37
COc1ccc(-c2nc3c(C(=O)NCCN(C)C)cccc3c3ccccc23)cc1	.	-	.	-	-	.	.	.
CCCCc1ccc(/C(C)=N/NC(=O)C2CCCC2)cc1	.	-	.	-	-	-	.	.
Cc1ccc(-n2nc3cc(C)c(N)cc3n2)cc1	-	-	-	-	-	-	.	.
O=C(N/N=C/C(Br)=C/c1ccccc1)NC1CCCCC1	.	-	-	9.8	-	-	51.4	21.8
COc1ccc(/C=C2\SC(N3CCCCC3)=NC2=O)cc1OC	.	.	.	9.5	-	-	29	21
COc1cc2ccccc2cc1C(=O)Nc1ccc(Cl)cn1	.	.	.	-	-	-	.	.
Cc1c(C(=O)Nc2cccnc2Cl)oc2ccccc12	.	.	.	7.8	-	-	128	42
CCCN1CCN(C(=O)Cn2cnc3ccc(S(=O)(=O)N4CCC(C)CC4)cc3c2=O)CC1	-	.	-	-	-	-	.	.
CCN1CCN(c2ccc(N3CCN(S(=O)(=O)c4ccc(C)c([N+](=O)[O-])c4)CC3)nn2)CC1	.	-	.	-	-	-	.	.
CCc1nn(CC(=O)Nc2cc(C)ccc2C)c(=N)s1	-	-	-	-	-	-	.	.
NC(=S)N/N=C/c1cn(-c2ccccc2)nc1-c1cccnc1	-	-	.	7.8	-	-	63	19
Cc1ccc2nc3ccc(N4CCN(C)CC4)nn3c(=O)c2c1	.	-	-	8.2	-	-	115.6	34.4
O=C(N/N=C/C(Br)=C\c1ccccc1)c1ccc2nc[nH]c2c1	-	.	-	8.5	-	-	37.9	18.6
CC(C)CNC(=O)COC(=O)c1n[nH]c2ccccc12	-	-	-	-	-	-	.	.
O=C(Nc1ccc(-c2nc3ccccc3o2)cc1)c1ccc(N2CCOCC2)c([N+](=O)[O-])c1	-	.	-	-	-	-	.	.
CCCCCCCCCCCCN1[C@@H](CC(=O)O)c2cc(C(F)(F)F)ccc2S1(=O)=O	-	-	.	-	-	-	.	.
Cc1nc(NC(=O)c2ccc(Br)s2)sc1C(=O)N(C)C	-	.	-	8.4	-	-	115	33
O=S(=O)(CCN1CCN(C(c2ccccc2)c2ccccc2)CC1)C(F)(F)F	-	.	-	7.8	-	-	37	16
O=C(Nc1cccc(C(=O)Nc2cccc(Br)c2)c1)c1ccccc1	.	-	.	-	-	-	.	.
Fc1ccc(Nc2ccnc(Nc3ccc(F)cc3)n2)cc1	-	.	-	8.4	-	-	107	34
COC(=O)C1CCN(S(=O)(=O)CCNC(=O)c2ccc3c(c2)OCO3)CC1	.	-	.	-	-	-	.	.
SMILES	Rad51 HR inh	TAG inh	Hsp70 activator	FXN GAA850 act	ABHD5 PLIN5 PPI	HIF activator	GAA30 FXN cntr	GAA850 confirm
CC(C)CC(=O)Nc1cccc(NC(=O)CC(C)C)n1	-	.	-	-	-	-	.	.
CCC1CCCCN1C(=O)Cn1nc([N+](=O)[O-])c(Cl)c1C (stereo unspecified)	-	-	-	-	-	-	.	.
COCc1nc2oc3ccc(C)cc3c(=O)c2cc1C(=O)OC	.	.	.	7.9	-	-	119	47
c1cc2c3c(cccc3c1)-c1cnccc1-2	.	-	.	-	-	.	.	.
CCOC(=O)C(C)Oc1cccc2c(=O)n(CC(=O)Nc3ccc4c(c3)OCCO4)ccc12 (stereo unspecified)	-	-	-	11.4	-	-	-	-
O=[N+]([O-])c1nn(-c2ccc3c(c2)OCCO3)n(O)c1=NCc1ccc(F)cc1Cl	-	-	-	9.8	-	-	91.2	29.6
O=C(CC1c2cc(F)ccc2C=C(c2ccsc2)N1c1ccc(C#CCCO)cc1)c1ccco1 (stereo unspecified)	.	.	.	.	-	.	.	.
COc1ccc(/C=N\NC(=O)c2sccc2C)cc1Cn1nc(C)cc1C	.	-	.	8.1	-	-	42.3	21.8
O=C(NCCCN1CCOCC1)c1cc(-c2ccccc2)on1	-	.	-	17	-	28	101	56
Cc1ccc(O)c(NC2=C(Cl)C(=O)N(Cc3ccccc3)C2=O)c1	-	-	-	8.1	-	-	-	12.4
CCCCCn1c(CN2CCN(c3cccc(Cl)c3)CC2)nc2c1c(=O)[nH]c(=O)n2C	-	.	-	8.5	-	-	-	-
CC(C)(C)NC(=O)C(c1ccc(F)cc1)N(Cc1ccco1)C(=O)CCC(=O)Nc1nccs1 (stereo unspecified)	.	.	.	-	-	-	.	.
CC(C)CCn1c(SCC(N)=O)nc2c1c(=O)n(C)c(=O)n2C	-	-	-	10.9	-	-	-	9.7
C=C(C)CSc1nncn1/N=C/c1ccc(OC)cc1	-	.	-	11	-	-	102	34
Cc1cccc(N2C(=O)N3[C@H](c4ccc(Br)cc4)[C@@H]4C(=O)N(C(C)(C)C)C(=O)[C@@H]4[C@]3(C)C2=O)c1	.	-	.	14	-	-	28	16
COc1ccc(OC)c(C(=O)N(C)C2CCCN(Cc3ccccc3F)C2)c1 (stereo unspecified)	.	-	.	-	-	-	.	.
CC(=O)Cn1cnc2c(sc3nc(C)cc(C)c32)c1=O	-	-	.	-	-	-	.	.
O=C(N/N=C/c1ccccc1)NC1CCCCC1	-	.	-	8.6	-	-	61.7	20.0
CCOC(=O)C1=C(Nc2ccc(OC)cc2)OCC1=O	-	-	.	-	-	-	.	.
COc1ccccc1Cc1c(C2CCCCC2)nc2ccc(Cl)cn12	.	.	.	.	-	.	.	.
O=C(CC1C[C@H](C(=O)N2CCOCC2)[C@@]2(CCC3CCCC3)c3[nH]c4ccccc4c3CCN2C1=O)NCCN1CCOCC1 (stereo partly specified)	.	-	.	-	-	.	.	.
CCN(C[C@H]1N[C@@](C)(C(=O)OC)[C@H]2C(=O)N(Cc3ccccc3)C(=O)[C@@H]12)C(=O)Nc1ccc(Cl)cc1	.	-	.	14.2	-	.	36.9	14.7

High-throughput results: PubChem, several laboratories
